IDE cell inh: inhibits human insulin-degrading enzyme in HEK cells; AID 434962; 320,000 compounds, 0.41% hits; FAbetaB cleavage, fluorescence polarization; P14735; inhibition, % at 5.59 µM;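 active = percent inhibition above the average of all tested compounds plus 3 SD, set per screening campaign, cut at about 16% in these data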;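 note: IDE supplied by intact live HEK cells; FP after avidin binding of uncleaved biotin substrate so inhibition keeps polarization high; 0% = DMSO wells and 100% = 60 µM reference IDE inhibitor Ii1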
Rpn11 inh: blocks the human proteasome subunit Rpn11 | O00487 | human 26S proteasome, Ub4-pepOG fluorescence polarization; 20S core pre-blocked with epoxomicin | calls only at 20 µM | 360,000 compounds, 0.59% hits;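 active = inhibition at 20 µM, scaled to each plate's controls, above about 33%, limit read from the data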
Target sequence (O00487 whole entry, looked up): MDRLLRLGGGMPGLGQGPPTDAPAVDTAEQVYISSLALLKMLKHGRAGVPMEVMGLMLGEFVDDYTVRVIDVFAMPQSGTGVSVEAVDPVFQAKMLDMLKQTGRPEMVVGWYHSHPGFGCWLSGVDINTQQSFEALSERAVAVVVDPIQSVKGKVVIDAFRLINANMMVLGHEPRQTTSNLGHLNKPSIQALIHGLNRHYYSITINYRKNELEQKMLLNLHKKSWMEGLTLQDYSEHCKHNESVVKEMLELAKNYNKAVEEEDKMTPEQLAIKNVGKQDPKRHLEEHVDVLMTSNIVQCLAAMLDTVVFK
CSN inh: CSN deneddylation inhibition; Purified CSN, SCF-Nedd8-OG deneddylation, fluorescence polarization; inhibition, % at 12.5 µM; 360,000 compounds, 0.38% hits; AID 651999;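 active = pattern-corrected inhibition above about 35%, with an unprinted fluorescence ratio check between 0.5 and 1.5, limit read from the data, passing the limit was not always enough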;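 note: 0% = enzyme with substrate and 100% = substrate without enzyme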
Target sequence (Q92905 whole entry, looked up, one chain of several): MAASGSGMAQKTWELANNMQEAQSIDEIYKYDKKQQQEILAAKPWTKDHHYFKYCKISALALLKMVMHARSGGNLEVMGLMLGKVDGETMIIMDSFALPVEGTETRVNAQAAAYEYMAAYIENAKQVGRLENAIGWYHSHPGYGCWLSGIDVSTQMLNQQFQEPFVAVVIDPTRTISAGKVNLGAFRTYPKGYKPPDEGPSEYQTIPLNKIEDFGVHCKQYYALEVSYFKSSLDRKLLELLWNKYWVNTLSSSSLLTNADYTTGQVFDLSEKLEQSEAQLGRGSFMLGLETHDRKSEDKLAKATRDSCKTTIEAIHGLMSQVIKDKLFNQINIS
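test system = HEK293T-derived human Csn5 enzyme | amount = 0.24 nM Csn5 enzyme, final concentration | medium = Tris/NaCl/DTT buffer, pH 7.5 | schedule = 90 min reaction at room temperature | signal = FP | evaluation = inhibition of Csn5 cleavage, % | compound dosing = single dose of 12.5 µM compound with 0.25% DMSO | probe or stimulus = 10 nM SCFSkp2-Nedd8OG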
IDE cell activ: boosts human insulin-degrading enzyme activity in HEK cells; P14735; FAbeta-B cleavage, fluorescence polarization; 0% vehicle, 100% cell-free pure enzyme wells; activation, % at 5.96 µM; 340,000 compounds, 0.073% hits;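 active = activation above the mean of all tested compounds plus 3 SD, set per screening campaign, cut at about 17% in these data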
HNF4A DNA FP: change in binding of human HNF4 alpha to DNA. P41235. HNF4a-FITC DNA binding, fluorescence polarization, 1 h. activity change, % at 10 µM. 360,000 compounds, 0.3% hits. AID 1224865; in the data active = activity change above about 30%, passing the limit was not always enough
TPT1 inh: blocks Candida albicans tRNA 2'-phosphotransferase; recombinant caTPT1, FP RNA substrate dephosphorylation; 300,000 compounds, 0.81% hits; inhibition, % at 5 µM;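 active = inhibition above the mean of all tested compounds plus 3 SD, set per screening campaign, cut at about 24% in these data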;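 note: plate controls were DMSO alone for no effect and ferristatin control at 100 nM for full effect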
IDE inh confirm: confirmation of human insulin-degrading enzyme inhibitors in cells | shares compounds with IDE cell inh | HEK cells, FAbetaB cleavage, fluorescence polarization | AID 435028 | inhibition, % at 5.59 µM | 1,200 compounds, 51% hits;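 active = mean inhibition across triplicate wells above the cutoff set by the earlier primary insulin-degrading enzyme screen, cut at about 16% in these data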;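 note: 0% = DMSO wells and 100% = 60 µM reference IDE inhibitor Ii1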
HEK cytotox: kills HEK cells in IDE inhibitor counter-screen; shares compounds with IDE cell inh; HEK293 cytotoxicity, ATP luminescence; inhibition, % at 5.59 µM; 1,200 compounds, 28% hits; in the data active = inhibition above about 22%;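 note: 0% = vehicle wells and 100% = reference cytotoxic drug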
Numbers without * were called inactive; i = inactive; nt = not tested or not shown. The list is not random: actives were taken first. Their share in the collection is about 1.7%.

SMILES	IDE cell inh	Rpn11 inh	CSN inh	IDE cell activ	HNF4A DNA FP	TPT1 inh	IDE inh confirm	HEK cytotox
O=S(=O)(c1ccc(SCc2cccc(Cl)c2)nc1)N1CCCC1	16*	i	-4	-18	-2	nt	18*	8
CCOC(=O)C1=C[C@@H](C(C)(C)C)N(S(=O)(=O)c2ccc(C)cc2)[C@H]1c1ccccc1Cl	nt	i	-4	nt	-1	nt	nt	nt
Cc1ccc(-c2n[nH]c(=S)c3ccccc23)cc1S(=O)(=O)NCC1CCCO1 (configuration not stated)	22*	i	2	-11	0	-5	5	16
COc1ccc(NC(=O)CN(C)S(=O)(=O)c2ccc3c(c2)CC(C)N3C(C)=O)c(OC)c1 (configuration not stated)	2	i	0	4	0	0	nt	nt
O=c1[nH]c2cc(Br)cnc2nc1/C=C(\O)c1ccc(F)cc1	26*	i	4	-50	11	19	65*	13
CCOC(=O)c1sc(N2C(=O)C(O)=C(C(=O)c3ccco3)C2c2cccc([N+](=O)[O-])c2)nc1C (configuration not stated)	-1	i	-1	6	1	-6	nt	nt
O=C(O)CC12CC3CC(C1)CC(n1ncc(NCc4ccccc4Cl)c(Cl)c1=O)(C3)C2	39*	i	3	-36	1	2	20*	9
CC(=O)N1CCN(C(=O)c2ccc(Cl)c(S(=O)(=O)N3CC(C)OC(C)C3)c2)CC1 (configuration not stated)	4	i	0	4	5	nt	nt	nt
COc1c(O)ccc(/C=C(\C#N)c2nc3ccccc3[nH]2)c1[N+](=O)[O-]	17*	i	-1	4	8	5	3	4
O=C(NCC1CCCO1)c1cccc2c1C(=O)c1ccc(N3CCC(Cc4ccccc4)CC3)cc1S2(=O)=O (configuration not stated)	50*	i	10	-44	62	nt	83*	50*
S=c1[nH]nc(Nc2cccc(Cl)c2)s1	17*	i	3	-1	1	0	6	6
COc1ccc2c(c1)CC/C(=C/c1ccco1)C2=O	19*	i	5	-4	5	15	2	15
NCCCC[C@H]1CN=C(N)N1CCCCC1CCCCC1	2	i	-6	2	0	-5	nt	nt
Cc1cc(C(=O)N2CCN(c3ccc(C(F)(F)F)cn3)CC2)c(C)o1	17*	i	3	-18	6	-4	2	21
Cc1ccsc1C1Nc2ccccc2C(=O)N1O (configuration not stated)	1	i	-12	0	2	0	nt	nt
CCOc1ccc(NC(=O)c2ccccn2)cc1	17*	i	-4	2	-1	-7	10	27*
Cc1c(C(=O)NCc2ccccn2)sc2nc(-c3ccc(F)cc3)cn12	20*	i	-2	-11	-3	-3	11	62*
Cn1c(SCCOc2ccc(Cl)cc2)nnc1-c1ccncc1	44*	i	9	-48	1	0	15	16
CCN1CCc2c(sc(NC(=O)Cc3ccccc3)c2C(N)=O)C1	0	i	-4	4	4	-1	nt	nt
Cc1cccc(N2CCN(C(=O)CCn3c(=O)[nH]c4ccsc4c3=O)CC2C)c1 (configuration not stated)	24*	i	2	-14	0	-3	16	9
O=C(NCc1ccccn1)c1cc(-c2ccc(Cl)cc2)oc1C(F)(F)F	16*	i	-4	nt	3	-3	0	9
CN(CC(=O)NC(=O)NC1CCCCC1)CC(=O)Nc1ccccc1C(F)(F)F	nt	i	-3	nt	-4	nt	nt	nt
Cc1cccc2sc(N3CCN(C(=O)c4cccs4)CC3)nc12	0	i	-1	-2	-4	-3	nt	nt
CCOC(=O)C1C(=O)C=C(c2ccc(C)cc2)CC1c1ccccc1 (configuration not stated)	1	i	-4	0	-3	0	nt	nt
O=C(NCC1CCCO1)c1ccc(COc2ccc(Br)cc2)cc1 (configuration not stated)	22*	i	0	-13	3	-8	5	24*
SMILES	IDE cell inh	Rpn11 inh	CSN inh	IDE cell activ	HNF4A DNA FP	TPT1 inh	IDE inh confirm	HEK cytotox
Cc1ccc(S(=O)(=O)Nc2ccccc2NS(=O)(=O)c2ccc(C)cc2)cc1	nt	i	5	nt	2	nt	nt	nt
CCOC(=O)C1=C(C)N=c2s/c(=C/c3ccc(OCC(=O)O)cc3)c(=O)n2C1c1cc(OC)c(OC)c(OC)c1 (configuration not stated)	7	i	4	-4	1	11	nt	nt
Cc1cc(OCC(O)CN(CCO)CCO)ccc1Cl (configuration not stated)	-1	i	1	5	0	4	nt	nt
C/C=C/C=C/C(=O)Nc1cccc(C2=NOC3(C2)C[C@H](C(N)=O)N(C(=O)CC(c2ccccc2)c2ccccc2)C3)c1 (some centres not stated)	-3	nt	nt	nt	nt	2	nt	nt
Cc1ccc(/C=C/C(=O)NC(=S)Nc2ccc(S(=O)(=O)Nc3cc(C)on3)cc2)cc1	25*	i	5	-10	4	-1	21*	8
COc1ccccc1N1CCN(C(=O)c2cc(N3C(=O)C4C5CCC(C5)C4C3=O)ccc2Cl)CC1 (configuration not stated)	31*	i	-6	-16	0	2	21*	11
O=C1NC(=S)CN1c1ccccc1	24*	i	2	-31	-2	-19	5	7
COc1ccc(/C=C2\SC(N3CCCCC3)=NC2=O)cc1OC	-1	i	-5	0	-5	-3	nt	nt
COC(=O)c1c(-c2ccc(C)cc2)csc1NC(=O)c1c(-c2ccccc2)noc1C	-1	nt	nt	nt	nt	0	nt	nt
O=c1oc2cc(O)ccc2cc1-c1nc2c(s1)CCc1ccccc1-2	128*	i	-96	31*	-95	19	26*	16
CC(C)(C)NC(=O)C(c1ccco1)N(C(=O)c1csnn1)c1ccccc1 (configuration not stated)	4	i	-1	1	-2	-4	nt	nt
Cc1cccc(C(=O)N2CCN(c3ncnc4c3cnn4-c3ccccc3)CC2)c1	6	i	-1	-5	-1	3	nt	nt
Cn1nc(N)c2c(-c3ccc(Cl)cc3)c(C#N)c(N)nc21	16*	i	-2	-7	-3	2	4	7
COc1cccc(NC(=O)N2CCN(c3ccc(C(F)(F)F)cn3)CC2)c1	18*	i	-4	-7	-2	-2	8	26*
CCOc1ccccc1-n1c(SCC(N)=O)nnc1-c1cccnc1	17*	i	-3	-33	1	-5	13	9
Cc1cccc(NC(=O)NC2CC3CCC(C2)N3Cc2ccco2)c1 (configuration not stated)	3	i	4	8	-1	-6	nt	nt
